# Rows were chosen to be rich in hits. Some 2.1% of all compounds tested hit in one or more screens of this group.
# SUMO1-SIM PPI – modulators of SUMO1 protein-protein interactions, primary screen, biochemical, uHTS. Small ubiquitin-related modifier 1 (Homo sapiens), P63165. SUMO1 binding to a labelled peptide, TR-FRET, 1 h. inhibition, % at 20 µM. 360,000 tested, 0.33% active. AID 602429, 2012; in the data active means inhibition above about 37%
# DNMT1 block – human DNMT1 methyltransferase inhibitors, primary screen, biochemical, molecular beacon, fluorescence, HinP1I cleavage, uHTS. DNA (cytosine-5)-methyltransferase 1 (Homo sapiens), P26358. inhibition (reported as % activation of signal), % at 10 µM. 360,000 tested, 0.83% active; in the data active means inhibition above about 50%
# GRK2 aptamer HTS – compounds blocking aptamer binding on GRK2 – biochemical, human GRK2, bead flow cytometry, HTS, primary screen; FAM-aptamer displacement from GRK2; Beta-adrenergic receptor kinase 1 (Homo sapiens), P25098; AID 488847, 2010; inhibition of aptamer binding, % at 10 µM; 330,000 tested, 0.59% active;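 active means inhibition of aptamer binding above 40%, roughly 3 SD of noise, on plates passing a quality check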;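 further: median bead fluorescence of bound FAM aptamer so fluorescent compounds give negative values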
# STEP inh – STEP phosphatase inhibitors, primary screen, biochemical, fluorescence intensity, uHTS; Tyrosine-protein phosphatase non-receptor type 5 (Homo sapiens), P54829; recombinant STEP, OMFP fluorogenic substrate; inhibition, % at 20 µM; 360,000 tested, 0.25% active;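 active means inhibition at 20 µM, scaled per plate between control wells, above about 37%, limit read from the data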;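 further: 0% = DMSO with enzyme and substrate and 100% = substrate only without enzyme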
# Target sequence (P54829 whole entry, looked up): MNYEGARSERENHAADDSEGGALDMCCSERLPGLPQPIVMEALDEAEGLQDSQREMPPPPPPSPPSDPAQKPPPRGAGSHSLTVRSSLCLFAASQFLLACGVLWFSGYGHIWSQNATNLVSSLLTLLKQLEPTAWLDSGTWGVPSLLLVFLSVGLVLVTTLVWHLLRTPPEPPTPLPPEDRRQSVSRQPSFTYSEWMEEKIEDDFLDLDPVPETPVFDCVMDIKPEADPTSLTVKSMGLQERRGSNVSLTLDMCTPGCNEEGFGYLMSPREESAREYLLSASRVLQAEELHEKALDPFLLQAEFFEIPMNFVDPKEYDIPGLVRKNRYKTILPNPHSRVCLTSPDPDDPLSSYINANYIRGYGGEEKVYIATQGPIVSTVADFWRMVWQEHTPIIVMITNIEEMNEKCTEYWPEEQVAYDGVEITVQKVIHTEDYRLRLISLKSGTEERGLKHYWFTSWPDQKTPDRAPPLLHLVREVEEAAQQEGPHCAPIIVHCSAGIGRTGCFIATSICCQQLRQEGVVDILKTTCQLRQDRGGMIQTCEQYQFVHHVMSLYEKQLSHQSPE
#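 Material: STEP (striatal-enriched tyrosine phosphatase) enzyme, cell-free | Medium: 50 mM Bis-Tris pH 6.0 with 2.5 mM DTT and 0.005% Tween 20 | Read-out: Percent inhibition scaled to no-enzyme and uninhibited-enzyme controls, plate-pattern corrected | Signal: Fluorescence read at 480 nm ex / 540 nm em | Times: 20 min reaction, room temperature, in the dark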
# Scp-1 inhibitor – Scp-1 phosphatase inhibitors, primary screen, biochemical, colorimetric, uHTS | 340,000 tested, 0.88% active | inhibition, % at 20 µM | Recombinant Scp1, phosphopeptide, malachite green phosphate absorbance;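 active means inhibition above about 50% at 20 µM, limit read from the data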;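 further: plate controls were DMSO wells with enzyme for no effect and wells lacking enzyme for full effect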
#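 Incubation: 45 min enzyme reaction at room temperature / System: truncated SCP-1 phosphatase (76-261aa) / Reagent: Phospho 17-mer peptide substrate / Buffer or medium: Acidic Tris acetate buffer with magnesium and detergent / Signal: absorbance at 630 nm / Doses: one concentration, 20 µM, with 1.0% DMSO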
# LMPTP block – LMPTP phosphatase inhibitors, primary screen, biochemical, fluorescence intensity, uHTS | Low molecular weight phosphotyrosine protein phosphatase (Homo sapiens), P24666 | recombinant LMPTP-A, OMFP fluorogenic substrate | inhibition, % at 20 µM | 360,000 tested, 0.22% active | AID 651560, 2012;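 active means compounds that cut the enzyme signal by at least half of the control window in the single-dose screen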;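 further: plate controls were DMSO wells with enzyme plus substrate for no effect and substrate without enzyme for full effect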
#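 test system = LMPTP-A | amount = 0.625 nM LMPTP-A final | reagent = fluorogenic phosphatase substrate OMFP at 400 µM final | incubation = 50 min at room temperature | benchmarks = no-enzyme low control, uninhibited high control | medium = Bis-Tris pH 6.0, DTT, detergent | signal = fluorescence intensity of OMFP turnover product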
# Scp1 confirm – Scp-1 phosphatase inhibitors, retest, confirmation, biochemical, colorimetric, single concentration | shares compounds with Scp-1 inhibitor | recombinant SCP-1 catalytic domain, phosphate release, malachite green absorbance | inhibition, % at 20 µM | 2,500 tested, 61% active;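 further: plate controls were DMSO with enzyme for no effect and buffer wells lacking enzyme for full effect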
# MG interference – colorimetric readout interference by compounds, confirmation, artefact control for Scp-1 inhibitor project, biochemical, single concentration. AID 540313, 2011. Colorimetric interference counterscreen, malachite green absorbance 630 nm. shares compounds with Scp-1 inhibitor. apparent inhibition (interference), % at 20 µM. 2,500 tested, under 10 active;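 further: compounds added after enzyme reaction finished so only phosphate colour detection is probed; plate controls were DMSO wells with completed Scp-1 reaction for no effect and substrate wells lacking enzyme for full effect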
# Scp-1 Tm shift – Scp-1 binding by thermal shift, confirmation, orthogonal assay for Scp-1 inhibitor project, biophysical, differential scanning fluorimetry | shares compounds with Scp-1 inhibitor | Recombinant SCP1, Sypro Orange thermal shift Tm | thermal shift relative to vanadate control, % at 40 µM | 1,500 tested, 25% active | AID 540329, 2011;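 active means substances whose mean melting-temperature shift, as a percentage of the reference inhibitor's shift, reaches about 5.3%, limit read from the data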;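 further: 0% = Tm of DMSO wells and 100% = Tm with sodium orthovanadate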
# Active calls of the source: *; nt = no result given.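 How the source made its calls, unless noted: active means inhibition of at least 30% at 20 µM; inactive means the rest.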
SMILES,SUMO1-SIM PPI,DNMT1 block,GRK2 aptamer HTS,STEP inh,Scp-1 inhibitor,LMPTP block,Scp1 confirm,MG interference,others
N#CCC(=O)Nc1ccc(C(=O)OCC(=O)Nc2ccc3ccccc3c2)cc1,12,-23,7,3,52*,12,57*,-15,Scp-1 Tm shift=25*
CCN(CC)S(=O)(=O)c1cccc(C(=O)Nc2ccc(S(=O)(=O)NC3=NCCCCC3)cc2)c1,8,2,1,0,56*,-1,-5,-14,
O=C(COc1ccccc1[N+](=O)[O-])Nc1cccc(S(=O)(=O)NC2=NCCCCC2)c1,-8,7,4,-1,62*,1,74*,-10,Scp-1 Tm shift=4
CCC(=O)N1CCCC1(C)C(=O)Nc1cc(OC)ccc1OC (stereo not drawn),0,-1,nt,-4,nt,0,nt,nt,
CCCN1C(=O)c2cccc3c(N4CCCCC4)ccc(c23)C1=O,-16,8,3,-10,-4,2,nt,nt,
CCn1cc(C(=O)NCc2ccccc2F)c(=O)c2ccc(C)nc21,15,3,0,1,-12,-1,nt,nt,
C[N+]1(C)CCC(=C2c3ccccc3CC(=O)c3sccc32)CC1,12,2,1,5,97*,0,3,-3,
COc1cc(C(c2c(C(=O)O)[nH]c3ccccc23)c2c(C(=O)O)[nH]c3ccccc23)ccc1OCc1ccccc1,15,-1,3,-6,-8,3,nt,nt,
COCc1cc(C)c(C#N)c(=S)[nH]1,-2,1,0,-1,53*,1,6,-1,
Cc1cc(Cl)ccc1OCC(=O)OCC(=O)c1c(N)n(C)c(=O)n(C)c1=O,0,-1,0,1,-9,2,nt,nt,
O=C(NCc1ccc2c(c1)OCO2)c1cc(-n2cnnc2)ccc1Cl,4,-5,1,-1,85*,-1,10,-17,
COC(=O)CCC1(C(N)=O)CCC(=O)c2ccccc21 (stereo not drawn),0,7,nt,1,29,-1,nt,nt,
COc1ccc(S(=O)(=O)NCCC(=O)NC2CCCCC2C)cc1[N+](=O)[O-] (stereo not drawn),-10,28,8,9,56*,8,46*,-14,Scp-1 Tm shift=5.3*
COc1ccc(-c2cccc(C3CC=CC4C3C(=O)N(Cc3ccccc3)C4c3ccc(C(F)(F)F)cc3)c2)cc1 (stereo not drawn),0,8,0,2,-6,2,nt,nt,
O=S(=O)(Nc1ccc(Br)cn1)c1ccc(Cl)s1,11,-2,0,0,-6,0,nt,nt,
CC(C)CN(CC(C)C)S(=O)(=O)c1cc([N+](=O)[O-])ccc1N1CCCCCC1,-2,3,5,5,52*,5,-9,-12,
N#C/C(=C\c1ccc(/C=C(/C#N)c2nn(CCO)c(N)c2C#N)cc1)c1nn(CCO)c(N)c1C#N,60*,4,0,14,68*,6,3,-13,
